The subject of one series is Plasmodium falciparum. As to the kind of experiment: Antimalarial activity against chloroquine-resistant Plasmodium falciparum Dd2 assessed as parasite growth inhibition after 72 hrs by SYBR Green 1 assay. It counts as functional. The conditions noted are these: Dd2, 72 h. An outline of the steps: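 Viability was read by SYBR Green I DNA quantitation and normalized to DMSO-treated untreated controls. IC50 came from nonlinear regression, averaging at least three independent experiments run in triplicate, with standard deviations.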

A short description of series [1]: Selectivity index, ratio of IC50 for human WI38 cells to IC50 for chloroquine-resistant Plasmodium falciparum Dd2. As to conditions: read-out: Ratio IC50. It is filed as toxicity.
The test system of the next series is WI-38. As to the kind of experiment: Cytotoxicity against human WI38 cells after 24 hrs by resazurin assay. As to conditions: WI-38, 24 h. (In general: Resazurin is reduced to fluorescent resorufin, in cell work by metabolically active cells.)

The term IC50 denotes the concentration at which inhibition is half-maximal. As for `C/C=C(\C)C(=O)OC[C@]1(O)[C@H]2C[C@H]2[C@]2(C)[C@@H]3CC4=C5[C@H](/C(=C(/C)C(=O)OC)C(=O)[C@H](O)[C@@]5(C)[C@@H]5C[C@H]45)[C@@]34OC(=O)C(COC(C)=O)=C4C[C@@H]12`, the results for the IC50 in the series with Plasmodium falciparum and with WI-38 were 13 nM and 160 nM, respectively. Besides, the selectivity ratio in series [1] stood at 12.
The matching figures for `COC(=O)CCC(=O)OCC1=C2C[C@H]3[C@](O)(COC(=O)/C=C(\C)CO)[C@H]4C[C@H]4[C@]3(C)[C@@H]3CC4=C5[C@H](/C(=C(\C)C(=O)OC)C(=O)[C@H](O)[C@@]5(C)[C@@H]5C[C@H]45)[C@]23OC1=O`: 1.1 nM, 5390 nM and 4900.
The matching figures for `C/C=C(\C)C(=O)OC[C@]1(O)[C@H]2CC3=C(CO)C(=O)O[C@@]34[C@@H]3C5=C(C[C@H]4[C@@]2(C)[C@@H]2C[C@@H]21)[C@H]1C[C@H]1[C@]5(C)[C@@H](O)C(=O)/C3=C(\C)C(=O)OC`: 21 nM, 770 nM and 37.
Consider `COC(=O)/C(C)=C1\C(=O)[C@H](O)[C@]2(C)C3=C(C[C@@H]4[C@]5(OC(=O)C(C)=C5C[C@H]5[C@](O)(COC(=O)/C=C(\C)CO)[C@H]6C[C@H]6[C@]45C)[C@H]31)[C@H]1C[C@H]12`, for which the IC50 turned out to be 96 nM in the series with Plasmodium falciparum and 4450 nM with WI-38. Besides, in series [1], the selectivity ratio came out at 46.
The matching figures for `COC(=O)/C(C)=C1\C(=O)[C@H](O)[C@]2(C)C3=C(C[C@@H]4[C@]5(OC(=O)C(COC(=O)C[C@H](O)C(=O)OC)=C5C[C@H]5[C@](O)(COC(=O)/C(C)=C/CO)[C@H]6C[C@H]6[C@]45C)[C@H]31)[C@H]1C[C@H]12`: 7.2 nM, 4040 nM and 561.
Regarding `COC(=O)/C(C)=C1\C(=O)[C@H](O)[C@]2(C)C3=C(C[C@@H]4[C@]5(OC(=O)C(CO)=C5C[C@H]5[C@](O)(COC(C)=O)[C@H]6C[C@H]6[C@]45C)[C@H]31)[C@H]1C[C@H]12`, the IC50 in the series on Plasmodium falciparum was found to be 100 nM; in the series on WI-38 it was 10000 nM. Moreover, the selectivity ratio in series [1] came to 100.
The matching figures for `COC(=O)CCC(=O)OC/C(C)=C/C(=O)OC[C@]1(O)[C@H]2C[C@H]2[C@]2(C)[C@@H]3CC4=C5[C@H](/C(=C(\C)C(=O)OC)C(=O)[C@H](O)[C@@]5(C)[C@@H]5C[C@H]45)[C@@]34OC(=O)C(CO)=C4C[C@@H]12`: 19 nM, 3090 nM and 163.
`COC(=O)/C(C)=C1/C(=O)[C@H](O)[C@]2(C)C3=C(C[C@@H]4[C@]5(OC(=O)C6=C5C[C@H]5[C@](O)(COC(=O)/C=C(\C)COC(=O)CCC(=O)OC6)[C@H]6C[C@H]6[C@]45C)[C@H]31)[C@H]1C[C@H]12`: the IC50 in the series with Plasmodium falciparum came to 46 nM; in the series with WI-38 it was 1240 nM. The selectivity ratio in series [1] was 27.
In the same order, the values of `C=C1C(=O)O[C@]23C4=C5C(=O)[C@H](O)[C@]6(C)C4=C(C[C@H]2[C@]2(C)C(C[C@]13[C@]5(C)C(=O)OC)[C@](O)(COC(=O)/C(C)=C/COC(=O)CCC(=O)OC)[C@H]1C[C@H]12)[C@H]1C[C@H]16` (stereo partly specified) are 99 nM, 15500 nM and 157.
On to `COC(=O)CCC(=O)OC/C(C)=C/C(=O)OC[C@]1(O)[C@H]2C[C@H]2[C@]2(C)[C@@H]3C[C@@]4(OO)C5=C(/C(=C(\C)C(=O)OC)C(=O)[C@H](O)[C@@]5(C)[C@@H]5C[C@@H]54)[C@@]34OC(=O)C(CO)=C4C[C@@H]12`, for which the IC50 in the series with Plasmodium falciparum was found to be 30 nM; in the series on WI-38 it was 530 nM. Also, the selectivity ratio in series [1] amounted to 18.
In the same order, the values of `COC(=O)/C(C)=C1\C(=O)[C@H](O)[C@]2(C)C3=C(C[C@@H]4[C@]5(OC(=O)C6=C5C[C@H]5[C@](O)(COC(=O)/C(C)=C/COC(=O)CCC(=O)OC6)[C@H]6C[C@H]6[C@]45C)[C@H]31)[C@H]1C[C@H]12` [SHIZUKAOL B] are 27 nM, 16700 nM and 619.
For the compound `COC(=O)/C(C)=C1\C(=O)[C@H](O)[C@]2(C)C3=C(C[C@@H]4[C@]5(OC(=O)C6=C5C[C@H]5[C@](O)(COC(=O)/C=C(\C)COC(=O)CCC(=O)OC6)[C@H]6C[C@H]6[C@]45C)[C@H]31)[C@H]1C[C@H]12` [SHIZUKAOL F], the values for the half-inhibitory concentration (IC50) in the series on Plasmodium falciparum and in the series with WI-38 were 11 nM and 230 nM, respectively. Also, the selectivity ratio in series [1] is 21.

The values are drawn from ChEMBL document CHEMBL4004786, “Nanomolar Antimalarial Agents against Chloroquine-Resistant Plasmodium falciparum from Medicinal Plants and Their Structure-Activity Relationships” (J Nat Prod, 2017).
